We go through 14 molecules from PubChem BioAssay.

Assay [1] can be described thus: inhibitors of TNFa-induced NFkB p65 translocation, primary screen, imaging, HUVEC, MLSMR starter and 10KST1 sets (AID 438;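 active = inhibition above 20% together with a positive visual image hit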;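 note: compound added about 3h40 before a 20 min TNFalpha stimulation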;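 for inhibition: signal is the nuclear over cytoplasmic p65 intensity ratio per well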). As to conditions: HUVEC TNFa-induced p65 nuclear translocation; cell count: measured here: nuclei count (cytotoxicity indicator), at 2.08 µM; inhibition: at 2 µM, stronger effect = higher value, 0% TNFa-plus-vehicle, 100% no-TNFa wells.
Assay [2] is described as follows: reduction of polyQ htt aggregates in cells – imaging, exon1htt(103Q)mCFP cells, high-content imaging, primary screen (AID 483;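 active = visual image review flags a hit and inhibition of aggregation exceeds 20%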;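 note: compound exposure lasted 3 days before fixation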;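 for nuclei count: percent of the per-plate median nuclei count of sample wells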). The note with it: exon1htt(103Q)mCFP cell line, aggregate imaging, at 2 µM; inhibition of aggregation: stronger effect = higher value; nuclei count: measured here: cell count, toxicity.
A short description of assay [3]: endothelial E-selectin expression blockers – imaging, HUVEC, immunofluorescence, MLSMR starter and 10KST1 sets, primary screen (AID 487;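 active = visually confirmed hit in the image check and inhibition above 20%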;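 for inhibition: signal is fraction of cell area covered by stained E-selectin grains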;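 for nuclei count: 100% = median nuclei count of all wells on the same plate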). The note with it: HUVEC TNFalpha-induced E-selectin immunofluorescence imaging, at 2 µM; inhibition: stronger effect = higher value; nuclei count: measured here: cell number, toxicity.
For assay [4], the target named is Voltage-gated potassium channel subunit beta-2 (Rattus norvegicus) (UniProt P62483). The experiment in a line: inhibitors of rat Kvbeta2 reductase activity – biochemical, NADPH fluorescence, primary screen (AID 622;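 active = fluorescence slope higher than the sample average by over 3 SD, cut at about -0.22 in these data, passing the limit was not always enough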;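 note: slope of raw intensity against log time taken from 70 to 1610 s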). As to conditions: recombinant KvBeta, 4-cyanobenzaldehyde reduction, at 10 µM, stronger effect = higher value.
Voltage-gated potassium channel subunit beta-2 (Rattus norvegicus), sequence (P62483 whole entry, looked up): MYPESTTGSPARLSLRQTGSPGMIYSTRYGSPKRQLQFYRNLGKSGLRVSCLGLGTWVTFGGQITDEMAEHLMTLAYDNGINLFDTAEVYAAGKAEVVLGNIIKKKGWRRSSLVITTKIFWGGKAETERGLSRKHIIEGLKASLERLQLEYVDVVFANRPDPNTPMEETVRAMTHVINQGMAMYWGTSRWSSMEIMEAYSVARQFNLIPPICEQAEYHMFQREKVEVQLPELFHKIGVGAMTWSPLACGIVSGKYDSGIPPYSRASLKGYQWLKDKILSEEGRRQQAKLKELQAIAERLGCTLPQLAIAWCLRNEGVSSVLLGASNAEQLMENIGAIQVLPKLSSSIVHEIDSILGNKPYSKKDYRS
The target is the same in assay [5]. The experiment in a line: enhancers of rat Kvbeta2 NADPH turnover – biochemical, NADPH fluorescence, primary screen (AID 623;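 active = NADPH fluorescence slope more negative than the mean of all samples by about 3 SD, 99.7% confidence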;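 note: fluorescence intensity change per second fitted from 20 to 320 s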). As to conditions: Recombinant KvBeta, NADPH fluorescence decrease slope, 10 min; at 10 µM; stronger effect = lower value.
The target of assay [6] is Muscarinic acetylcholine receptor M4 (Homo sapiens) (UniProt P08173). The experiment in a line: M4-linked GIRK flux change, two-sided – cell-based, HEK293 M4/GIRK, thallium flux, BTC-AM, M4 allosteric agonist project, primary screen (AID 625;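 active = fluorescence slope after compound addition differing from the mean of all tested samples at 99.7% confidence, mostly higher but some lower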;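 note: thallium influx through GIRK channels coupled to M4 in HEK293 cells with BTC-AM dye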). The note with it: at 10 µM, actives lie on both sides. In a few lines:
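Assay system: HEK293 cells with M4 receptor and GIRK channels / Controls: carbachol and DMSO controls / Schedule: 1 h dye loading, 2 min kinetic read / Technique: kinetic fluorescence with BTC-AM dye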

A short description of assay [7]: blockers of RIG-like receptor reporter activation – cell-based, Sendai virus stimulus, luciferase, 10K MLSCN set, TLR/RLR signaling modifier project, primary screen (AID 602276).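 Note: firefly luciferase from ISG56 promoter only with Renilla not read in this screen; 0% = Sendai virus plus DMSO and 100% = medium plus DMSO without virus.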 The note with it: HEK293 RL24 IRF3 luciferase reporter, at 10 µM, stronger effect = higher value.
Assay [8] in a line: TLR3 IRF3 reporter activation blockers – cell-based, poly I:C stimulus, luciferase, 10K MLSCN set, primary screen (AID 602277;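 active = inhibition of the reporter signal at or above 50%; inactive = inhibition below 50%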). The note with it: HEK293-TLR3 RL24 IRF3 luciferase reporter, at 10 µM, stronger effect = higher value. In general terms: A reporter such as luciferase makes a cellular process visible.

Calls of active or inactive are those of the source.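 Rule for the calls, unless noted: active = inhibition at or above 50% at 10 µM; inactive = inhibition below 50%.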

Muscarinic acetylcholine receptor M4 (Homo sapiens), sequence (P08173 whole entry, looked up): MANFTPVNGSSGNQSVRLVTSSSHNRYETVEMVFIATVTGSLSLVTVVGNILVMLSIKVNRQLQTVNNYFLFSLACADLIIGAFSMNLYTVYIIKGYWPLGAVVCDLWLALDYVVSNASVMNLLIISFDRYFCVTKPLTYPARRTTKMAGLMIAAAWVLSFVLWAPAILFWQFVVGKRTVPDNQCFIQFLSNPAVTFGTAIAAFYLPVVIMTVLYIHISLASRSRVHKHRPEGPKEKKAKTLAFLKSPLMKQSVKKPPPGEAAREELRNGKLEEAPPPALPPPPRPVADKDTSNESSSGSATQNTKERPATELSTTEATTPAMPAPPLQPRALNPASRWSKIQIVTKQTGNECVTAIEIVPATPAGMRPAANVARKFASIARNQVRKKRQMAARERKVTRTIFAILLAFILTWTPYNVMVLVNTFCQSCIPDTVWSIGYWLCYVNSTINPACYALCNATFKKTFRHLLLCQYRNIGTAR

In the case of `CCOc1ccccc1NC(=O)N1CCCC1C(=O)Nc1nnc(CC)s1` (centres undefined), in assay [1], the cell count turned out to be 599. In addition, the inhibition in assay [1] was -0.7% (inactive); in assay [3] it was -86% (inactive); in assay [7], 1.66% (inactive); in assay [8], 12.7% (inactive). In assay [2], the inhibition of aggregation is -35.9% (inactive). Besides, the nuclei count is 63.6% in assay [2] and 98.7% in assay [3]. For the same molecule, the values for the fluorescence slope in assay [4] and in assay [6] were -0.296 (inactive) and 0.00525 (inactive), respectively. Further, the NADPH fluorescence slope in assay [5] was -3.1e-05 (inactive).

In the case of `CCOc1ccc(OCc2cccc(C(=O)O)c2)cc1`, the cell count in assay [1] was found to be 600. Moreover, the inhibition is 3.8% (inactive) in assay [1], -68% (inactive) in assay [3], -46.2% (inactive) in assay [7] and -87.1% (inactive) in assay [8]. The inhibition of aggregation in assay [2] was -11.5% (inactive). The nuclei count in assay [2] was determined as 112%; in assay [3], 116%. Also, the fluorescence slope in assay [4] was -0.551 (inactive); in assay [6] it was 0.00598 (inactive). In assay [5], the NADPH fluorescence slope is -2.8e-05 (inactive).

With `COC(=O)c1ccc(CSc2ncnc3c2nnn3-c2ccc(OC)cc2)o1`, in assay [1], the cell count came out at 444. The inhibition in assay [1] was 3.3% (inactive); in assay [3] it was -43.8% (inactive); in assay [7], 1.55% (inactive); in assay [8] it was -32.3% (inactive). Besides, the inhibition of aggregation in assay [2] is -13.1% (inactive). The nuclei count in assay [2] was 95%; in assay [3], 113%. For the same molecule, the fluorescence slope in assay [4] was -0.577 (inactive); in assay [6], 0.00411 (inactive). In addition, the NADPH fluorescence slope in assay [5] was -2.7e-05 (inactive).

As to `Cc1nc(N2CCOCC2)[nH]c(=O)c1CCC(C)C`, the cell count in assay [1] was 417. Besides, the inhibition in assay [1] is -3.4% (inactive); in assay [3] it was 28.7% (inactive); in assay [7] it was 15.6% (inactive); in assay [8] it was 21.2% (inactive). For the same molecule, the inhibition of aggregation in assay [2] is 6.3% (inactive). For the same molecule, the nuclei count in assay [2] amounted to 107%; in assay [3], 57.6%. The fluorescence slope was -0.4 (inactive) in assay [4] and 0.0057 (inactive) in assay [6]. In assay [5], the NADPH fluorescence slope is 2.6e-05 (inactive).

For `CCc1nnc(NC(=O)c2cccc(C(=O)Nc3nnc(CC)s3)n2)s1`, in assay [1], the cell count came to 700. Further, the inhibition in assay [1] is -23.3% (inactive); in assay [3] it was -18.7% (inactive); in assay [7] it was -5.37% (inactive); in assay [8], -13.7% (inactive). The inhibition of aggregation in assay [2] is 13.6% (inactive). Moreover, the nuclei count came out at 120% in assay [2] and 107% in assay [3]. Besides, the fluorescence slope in assay [4] is -0.398 (inactive); in assay [6] it was 0.00556 (inactive). Also, in assay [5], the NADPH fluorescence slope is -3.4e-05 (inactive).

Turning to `CNC(=O)CC(C(=O)O)c1ccc(OCC(C)C)cc1` (centres undefined), the cell count in assay [1] was 611. Further, the inhibition was -1.5% (inactive) in assay [1], 13.6% (inactive) in assay [3], 9.55% (inactive) in assay [7] and 16.9% (inactive) in assay [8]. Besides, in assay [2], the inhibition of aggregation is -15.2% (inactive). For the same molecule, the nuclei count in assay [2] was determined as 114%; in assay [3], 103%. The results for the fluorescence slope in assay [4] and in assay [6] were -0.562 (inactive) and 0.00333 (inactive), respectively. Further, in assay [5], the NADPH fluorescence slope is -8.4e-05 (inactive).

Turning to `NC(=O)c1c(NC(=O)CSc2nnc(-c3ccco3)n2-c2ccccc2)sc2c1CCC2`, the cell count in assay [1] was found to be 577. The inhibition in assay [1] was -15.4% (inactive); in assay [3], 50.4% (inactive); in assay [7], 30.1% (inactive); in assay [8], 32.9% (inactive). For the same molecule, the inhibition of aggregation in assay [2] was -3.6% (inactive). In addition, the values for the nuclei count in assay [2] and in assay [3] were 115% and 132%, respectively. The fluorescence slope was -0.525 (inactive) in assay [4] and 0.00489 (inactive) in assay [6]. Besides, in assay [5], the NADPH fluorescence slope was 0.00013 (inactive).

For the molecule `COC(=O)c1cc(Br)ccc1-c1ccc(/C=N/n2nnnc2N)o1`, in assay [1], the cell count amounted to 438. Moreover, the inhibition in assay [1] was 1% (inactive); in assay [3], -56% (inactive); in assay [7], 15.2% (inactive); in assay [8], 24.4% (inactive). The inhibition of aggregation in assay [2] was -4.4% (inactive). Further, the nuclei count in assay [2] worked out at 97.9%; in assay [3], 111%. Further, the fluorescence slope in assay [4] is -0.531 (inactive); in assay [6], 0.00728 (inactive). The NADPH fluorescence slope in assay [5] was -2.3e-05 (inactive).

Consider `CCOc1ccc(NC(=O)CN2CCN(CC(=O)Nc3ccc(F)c(F)c3)CC2)cc1`, for which, in assay [1], the cell count was 409. In addition, the inhibition is 3.1% (inactive) in assay [1], -60.2% (inactive) in assay [3], 12.5% (inactive) in assay [7] and 23% (inactive) in assay [8]. Also, the inhibition of aggregation in assay [2] is -0.9% (inactive). Besides, the nuclei count in assay [2] came to 105%; in assay [3], 99.8%. Further, the fluorescence slope in assay [4] is -0.435 (inactive); in assay [6], 0.00651 (inactive). Also, the NADPH fluorescence slope in assay [5] was 4.4e-05 (inactive).

Take `CCCC(C(=O)NCc1ccco1)N(C(=O)CNS(=O)(=O)c1ccc(Cl)cc1)C1CCCC1` (centres undefined): in assay [1], the cell count is 387. The inhibition in assay [1] is -0.7% (inactive); in assay [3], -210% (inactive); in assay [7] it was 24.7% (inactive); in assay [8], 25.7% (inactive). Also, the inhibition of aggregation in assay [2] is -2.5% (inactive). The nuclei count was 110% in assay [2] and 111% in assay [3]. Also, the fluorescence slope in assay [4] was -0.522 (inactive); in assay [6], 0.00544 (inactive). In addition, the NADPH fluorescence slope in assay [5] was -1.1e-05 (inactive).

As for `COc1ccc(C2=NOC(C(=O)NCCCN3CCOCC3)C2)cc1` (centres undefined), in assay [1], the cell count was determined as 315. Also, the inhibition in assay [1] is 3.5% (inactive); in assay [3], 11.5% (inactive); in assay [7], 11.7% (inactive); in assay [8], 23.1% (inactive). Also, the inhibition of aggregation in assay [2] is 11.3% (inactive). Also, the values for the nuclei count in assay [2] and in assay [3] were 86% and 84.7%, respectively. Moreover, the fluorescence slope in assay [4] is -0.554 (inactive); in assay [6], 0.00417 (inactive). The NADPH fluorescence slope in assay [5] is -0.000122 (inactive).

Turning to `CCOc1ccc(-c2nnc(N(CC)C(=O)C3CCC3)s2)cc1`, in assay [1], the cell count turned out to be 440. The inhibition is 9.7% (inactive) in assay [1], -32% (inactive) in assay [3], -19.2% (inactive) in assay [7] and -80.4% (inactive) in assay [8]. Besides, the inhibition of aggregation in assay [2] is 3.2% (inactive). The nuclei count was 103% in assay [2] and 111% in assay [3]. Moreover, the fluorescence slope in assay [4] was -0.461 (inactive); in assay [6] it was 0.00526 (inactive). The NADPH fluorescence slope in assay [5] was 2e-05 (inactive).

On to `CCOC(=O)CSc1nc2ccccc2c(=O)n1CCN1CCOCC1`, for which the cell count in assay [1] amounted to 513. Moreover, the inhibition in assay [1] is -3.4% (inactive); in assay [3], 4.2% (inactive); in assay [7] it was -2.06% (inactive); in assay [8], 17.7% (inactive). In assay [2], the inhibition of aggregation was -7.1% (inactive). Besides, the nuclei count turned out to be 96.3% in assay [2] and 109% in assay [3]. Also, the fluorescence slope in assay [4] is -0.474 (inactive); in assay [6] it was 0.00551 (inactive). Also, the NADPH fluorescence slope in assay [5] is -1.3e-06 (inactive).

Take `S=c1nc(C2CC2)[nH]c2ccccc12`: the cell count in assay [1] was 469. The inhibition in assay [1] was 0.8% (inactive); in assay [3] it was -99% (inactive); in assay [7], 19% (inactive); in assay [8], 20.9% (inactive). In assay [2], the inhibition of aggregation was -8.3% (inactive). Moreover, the nuclei count is 106% in assay [2] and 118% in assay [3]. Also, the fluorescence slope in assay [4] is -0.49 (inactive); in assay [6], 0.0139 (active). Moreover, in assay [5], the NADPH fluorescence slope was -4.4e-05 (inactive).

In general, inhibition refers to the drop in the measured response relative to a control, in per cent.
